The values below come from ChEMBL document CHEMBL4033670, “Synthesis, characterization, molecular docking and in vitro antimalarial properties of new carboxamides bearing sulphonamide” (Eur J Med Chem, 2017).

In one test the test system is Plasmodium falciparum. Put plainly: Antimalarial activity against ring stage chloroquine-resistant Plasmodium falciparum W2 preincubated for 48 hrs measured after 48 hrs in presence of 10% human serum by YOYO-1 dye-based FACS analysis. The test is classed as functional. The method in brief: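 Sorbitol-synchronized ring-stage W2 parasites at 0.1% parasitemia grown 48 h in RPMI-1640 + 10% human serum under 3% O2/6% CO2/91% N2 with inhibitors (from 1000× DMSO stocks), no media change. Fixed 48 h in 1% formaldehyde/PBS pH 7.4 at room temperature. Stained with 1 nM YOYO-1 in 0.1% Triton X-100/PBS. Parasitemia read by flow cytometry.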
For orientation: A flow cytometer gives signals particle by particle.
On to `CC(=O)c1ccc(NC(=O)C(C(C)C)N(C(=O)c2ccccc2)S(=O)(=O)c2ccc(C)cc2)cc1` (stereo unspecified), for which the MIC99 amounted to 2.82 µM.

Take `CC(=O)c1ccc(NC(=O)C2CCCN2S(=O)(=O)c2ccc(C)cc2)cc1` (stereo unspecified): the MIC99 came out at 1.45 µM.

As for `CC(=O)c1ccc(NC(=O)C(Cc2ccccc2)N(C(=O)c2ccccc2)S(=O)(=O)c2ccc([N+](=O)[O-])cc2)cc1` (stereo unspecified), the MIC99 is 0.08 µM.

Regarding `CC(=O)c1ccc(NC(=O)C2CCCN2S(=O)(=O)c2ccc([N+](=O)[O-])cc2)cc1` (stereo unspecified), the MIC99 was 6.74 µM.

System in a further test: not listed separately
Put plainly: Antioxidant activity assessed as inhibition of DPPH radical generation at 5 mg/ml after 20 mins under dark condition by UV-Visible spectrophotometric analysis relative to control. It is filed as functional. The method in brief: (§1)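 Test compounds were made up in ethanol at 1.0, 2.0, 3.0, 4.0 and 5.0 mg/mL (solution concentrations before mixing). 1 mL of each was shaken with 4 mL of 0.1 mM ethanolic DPPH and kept in the dark at room temperature for 20 min. The decrease in A517 was read against an ethanol baseline. A DPPH blank had no compound. Scavenging % = [(Ac − As)/Ac] × 100.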
Take `CC(=O)c1ccc(NC(=O)C(Cc2c[nH]c3ccccc23)N(C(=O)c2ccccc2)S(=O)(=O)c2ccc(C)cc2)cc1` (stereo unspecified): the inhibition turned out to be 39.5%.

Consider `CC(=O)c1ccc(NC(=O)C(Cc2c[nH]c3ccccc23)N(C(=O)c2ccccc2)S(=O)(=O)c2ccccc2)cc1` (stereo unspecified), for which the inhibition stood at 61.2%.

With `CC(=O)c1ccc(NC(=O)C(Cc2c[nH]c3ccccc23)N(C(=O)c2ccccc2)S(=O)(=O)c2ccc([N+](=O)[O-])cc2)cc1` (stereo unspecified), the inhibition came to 24.3%.

As for `CC(=O)c1ccc(NC(=O)C(C(C)C)N(C(=O)c2ccccc2)S(=O)(=O)c2ccc(C)cc2)cc1` (stereo unspecified), the inhibition amounted to 42.7%.

As to `CC(=O)c1ccc(NC(=O)C2CCCN2S(=O)(=O)c2ccc(C)cc2)cc1` (stereo unspecified), the inhibition amounted to 20.7%.

Consider `CC(=O)c1ccc(NC(=O)C(Cc2ccccc2)N(C(=O)c2ccccc2)S(=O)(=O)c2ccc([N+](=O)[O-])cc2)cc1` (stereo unspecified), for which the inhibition came out at 49.2%.

As to `CC(=O)c1ccc(NC(=O)C2CCCN2S(=O)(=O)c2ccc([N+](=O)[O-])cc2)cc1` (stereo unspecified), the inhibition was determined as 25.6%.

System in a further test: not listed separately
As to the kind of experiment: Antioxidant activity assessed as inhibition of DPPH radical generation at 2 mg/ml after 20 mins under dark condition by UV-Visible spectrophotometric analysis relative to control. The test is classed as functional. The method in brief:
as §1
In the case of `CC(=O)c1ccc(NC(=O)C(Cc2c[nH]c3ccccc23)N(C(=O)c2ccccc2)S(=O)(=O)c2ccc(C)cc2)cc1` (stereo unspecified), the inhibition is 58%.

For the compound `CC(=O)c1ccc(NC(=O)C(Cc2c[nH]c3ccccc23)N(C(=O)c2ccccc2)S(=O)(=O)c2ccccc2)cc1` (stereo unspecified), the inhibition was 39.4%.

For the compound `CC(=O)c1ccc(NC(=O)C(Cc2c[nH]c3ccccc23)N(C(=O)c2ccccc2)S(=O)(=O)c2ccc([N+](=O)[O-])cc2)cc1` (stereo unspecified), the inhibition worked out at 22.9%.

Consider `CC(=O)c1ccc(NC(=O)C(C(C)C)N(C(=O)c2ccccc2)S(=O)(=O)c2ccc(C)cc2)cc1` (stereo unspecified), for which the inhibition came to 22.7%.

For the compound `CC(=O)c1ccc(NC(=O)C2CCCN2S(=O)(=O)c2ccc(C)cc2)cc1` (stereo unspecified), the inhibition was 20.7%.

In the case of `CC(=O)c1ccc(NC(=O)C(Cc2ccccc2)N(C(=O)c2ccccc2)S(=O)(=O)c2ccc([N+](=O)[O-])cc2)cc1` (stereo unspecified), the inhibition was determined as 26.8%.

As for `CC(=O)c1ccc(NC(=O)C2CCCN2S(=O)(=O)c2ccc([N+](=O)[O-])cc2)cc1` (stereo unspecified), the inhibition worked out at 23.5%.

System in a further test: not listed separately
As to the kind of experiment: Antioxidant activity assessed as inhibition of DPPH radical generation at 1 mg/ml after 20 mins under dark condition by UV-Visible spectrophotometric analysis relative to control. It is filed as functional. The method in brief: as §1
Regarding `CC(=O)c1ccc(NC(=O)C(Cc2c[nH]c3ccccc23)N(C(=O)c2ccccc2)S(=O)(=O)c2ccc(C)cc2)cc1` (stereo unspecified), the inhibition stood at 39.5%.

Turning to `CC(=O)c1ccc(NC(=O)C(Cc2c[nH]c3ccccc23)N(C(=O)c2ccccc2)S(=O)(=O)c2ccccc2)cc1` (stereo unspecified), the inhibition worked out at 31.7%.

Turning to `CC(=O)c1ccc(NC(=O)C(Cc2c[nH]c3ccccc23)N(C(=O)c2ccccc2)S(=O)(=O)c2ccc([N+](=O)[O-])cc2)cc1` (stereo unspecified), the inhibition was 22.1%.

Regarding `CC(=O)c1ccc(NC(=O)C(C(C)C)N(C(=O)c2ccccc2)S(=O)(=O)c2ccc(C)cc2)cc1` (stereo unspecified), the inhibition is 15.6%.

For `CC(=O)c1ccc(NC(=O)C2CCCN2S(=O)(=O)c2ccc(C)cc2)cc1` (stereo unspecified), the inhibition turned out to be 20.6%.

Turning to `CC(=O)c1ccc(NC(=O)C(Cc2ccccc2)N(C(=O)c2ccccc2)S(=O)(=O)c2ccc([N+](=O)[O-])cc2)cc1` (stereo unspecified), the inhibition worked out at 19.3%.

Take `CC(=O)c1ccc(NC(=O)C2CCCN2S(=O)(=O)c2ccc([N+](=O)[O-])cc2)cc1` (stereo unspecified): the inhibition stood at 22.7%.

System in a further test: not listed separately
Put plainly: Antioxidant activity assessed as inhibition of DPPH radical generation at 3 mg/ml after 20 mins under dark condition by UV-Visible spectrophotometric analysis relative to control. The test is classed as functional. A digest of the protocol:
as §1
Consider `CC(=O)c1ccc(NC(=O)C(Cc2c[nH]c3ccccc23)N(C(=O)c2ccccc2)S(=O)(=O)c2ccc(C)cc2)cc1` (stereo unspecified), for which the inhibition turned out to be 39.5%.

On to `CC(=O)c1ccc(NC(=O)C(Cc2c[nH]c3ccccc23)N(C(=O)c2ccccc2)S(=O)(=O)c2ccccc2)cc1` (stereo unspecified), for which the inhibition came to 47%.

In the case of `CC(=O)c1ccc(NC(=O)C(Cc2c[nH]c3ccccc23)N(C(=O)c2ccccc2)S(=O)(=O)c2ccc([N+](=O)[O-])cc2)cc1` (stereo unspecified), the inhibition came out at 23.5%.

Consider `CC(=O)c1ccc(NC(=O)C(C(C)C)N(C(=O)c2ccccc2)S(=O)(=O)c2ccc(C)cc2)cc1` (stereo unspecified), for which the inhibition is 29.7%.

As to `CC(=O)c1ccc(NC(=O)C2CCCN2S(=O)(=O)c2ccc(C)cc2)cc1` (stereo unspecified), the inhibition came out at 20.7%.

As to `CC(=O)c1ccc(NC(=O)C(Cc2ccccc2)N(C(=O)c2ccccc2)S(=O)(=O)c2ccc([N+](=O)[O-])cc2)cc1` (stereo unspecified), the inhibition came to 34.5%.

In the case of `CC(=O)c1ccc(NC(=O)C2CCCN2S(=O)(=O)c2ccc([N+](=O)[O-])cc2)cc1` (stereo unspecified), the inhibition is 24.3%.

System in a further test: not listed separately
Put plainly: Antioxidant activity assessed as inhibition of DPPH radical generation at 4 mg/ml after 20 mins under dark condition by UV-Visible spectrophotometric analysis relative to control. The test is classed as functional. The method in brief:
as §1
Regarding `CC(=O)c1ccc(NC(=O)C(Cc2c[nH]c3ccccc23)N(C(=O)c2ccccc2)S(=O)(=O)c2ccc(C)cc2)cc1` (stereo unspecified), the inhibition amounted to 39.5%.

For the compound `CC(=O)c1ccc(NC(=O)C(Cc2c[nH]c3ccccc23)N(C(=O)c2ccccc2)S(=O)(=O)c2ccccc2)cc1` (stereo unspecified), the inhibition came out at 54.1%.

Regarding `CC(=O)c1ccc(NC(=O)C(Cc2c[nH]c3ccccc23)N(C(=O)c2ccccc2)S(=O)(=O)c2ccc([N+](=O)[O-])cc2)cc1` (stereo unspecified), the inhibition is 24%.

For `CC(=O)c1ccc(NC(=O)C(C(C)C)N(C(=O)c2ccccc2)S(=O)(=O)c2ccc(C)cc2)cc1` (stereo unspecified), the inhibition was determined as 36.6%.

For `CC(=O)c1ccc(NC(=O)C2CCCN2S(=O)(=O)c2ccc(C)cc2)cc1` (stereo unspecified), the inhibition amounted to 20.7%.

For the compound `CC(=O)c1ccc(NC(=O)C(Cc2ccccc2)N(C(=O)c2ccccc2)S(=O)(=O)c2ccc([N+](=O)[O-])cc2)cc1` (stereo unspecified), the inhibition came out at 40%.

Consider `CC(=O)c1ccc(NC(=O)C2CCCN2S(=O)(=O)c2ccc([N+](=O)[O-])cc2)cc1` (stereo unspecified), for which the inhibition turned out to be 25.3%.

System in a further test: not listed separately
Put plainly: Antioxidant activity assessed as DPPH radical scavenging activity after 20 mins under dark condition by UV-Visible spectrophotometric analysis. The test is classed as functional. The method in brief: as §1
A general note: The DPPH test is a chemical assay of radical scavenging.
For the compound `CC(=O)c1ccc(NC(=O)C(Cc2c[nH]c3ccccc23)N(C(=O)c2ccccc2)S(=O)(=O)c2ccc(C)cc2)cc1` (stereo unspecified), the IC50 was 0.045 mM.

On to `CC(=O)c1ccc(NC(=O)C(Cc2c[nH]c3ccccc23)N(C(=O)c2ccccc2)S(=O)(=O)c2ccccc2)cc1` (stereo unspecified), for which the IC50 was 51 mM.

On to `CC(=O)c1ccc(NC(=O)C(Cc2c[nH]c3ccccc23)N(C(=O)c2ccccc2)S(=O)(=O)c2ccc([N+](=O)[O-])cc2)cc1` (stereo unspecified), for which the IC50 worked out at 0.73 mM.

In the case of `CC(=O)c1ccc(NC(=O)C(C(C)C)N(C(=O)c2ccccc2)S(=O)(=O)c2ccc(C)cc2)cc1` (stereo unspecified), the IC50 turned out to be 12 mM.

For the compound `CC(=O)c1ccc(NC(=O)C2CCCN2S(=O)(=O)c2ccc(C)cc2)cc1` (stereo unspecified), the IC50 was 36 mM.

In the case of `CC(=O)c1ccc(NC(=O)C(Cc2ccccc2)N(C(=O)c2ccccc2)S(=O)(=O)c2ccc([N+](=O)[O-])cc2)cc1` (stereo unspecified), the IC50 worked out at 39 mM.

As to `CC(=O)c1ccc(NC(=O)C2CCCN2S(=O)(=O)c2ccc([N+](=O)[O-])cc2)cc1` (stereo unspecified), the IC50 amounted to 19 mM.

In general, MIC99 refers to an inhibitory concentration at the 99% level, which refers to growth in some studies and to a panel of isolates in others. One may read the inhibition as the share of the control response that was lost under treatment. As usually defined, the IC50 is the concentration that inhibits the measured activity by half.
